From paper PMC7231973 (Neurobiology of Stress, 2019)
Like-named read-outs stand apart in the source and are kept apart here.

Assays:
[1] = cited from earlier work
human GABAAR α1β1γ2 = human GABAAR α1β1γ2 (Homo sapiens, UniProt P14867+P18505+P18507); assay: Voltage-clamp, modulation of GABA EC10 response in Xenopus laevis oocytes; format: cell-based; conditions: maximum modulation of the GABA EC10 response, mean ± S.E.M. (n = 3)
Procedure, shortened: (§1)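 Human GABAAR subtypes expressed in Xenopus laevis oocytes. The GABA EC10 (the concentration giving 10% of the maximal GABA response) was determined for each oocyte. Test compound was pre-applied for 30 s, then co-applied with EC10 GABA. Response = (I GABA EC10 + modulator / I GABA EC10) × 100, where I = current. Concentration-effect data were fitted to a four-parameter logistic equation.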

human GABAAR α1β2γ2 = human GABAAR α1β2γ2 (Homo sapiens, UniProt P14867+P18507+P47870); assay: as above; format: cell-based; conditions: maximum modulation of the GABA EC10 response, mean ± S.E.M. (n = 3)
Procedure, shortened: as §1

human GABAAR α2β1γ2 [2] = target: T1, human GABAAR α2β1γ2 (Homo sapiens, UniProt P18505+P18507+P47869); assay: Voltage-clamp, modulation of GABA EC10 response in Xenopus laevis oocytes; format: cell-based; conditions: maximum modulation of the GABA EC10 response, mean ± S.E.M. (n = 3)
human GABAAR α2β2γ2 = human GABAAR α2β2γ2 (Homo sapiens, UniProt P18507+P47869+P47870); assay: as above; format: cell-based; conditions: maximum modulation of the GABA EC10 response, mean ± S.E.M. (n = 3)
human GABAAR α4β3δ = human GABAAR α4β3δ (Homo sapiens, UniProt O14764+P28472+P48169); assay: Voltage-clamp, modulation of GABA EC10 response in Xenopus laevis oocytes; format: cell-based; conditions: maximum modulation of the GABA EC10 response, mean ± S.E.M. (n = 3)
Procedure, shortened: as §1

[3] = rodents; ref Irwin et al., 2015; cited from earlier work
synaptic GABAARs = conditions: ref Wafford et al., 2009; Jensen et al., 2013; cited from earlier work
human GABAAR α2β1γ2 [4] = target: T1, human GABAAR α2β1γ2; conditions: value marked #, ref Hogenkamp et al. (2014) and Carter et al. (1997); cited from earlier work
PPD = conditions: cited from earlier work
hippocampal DGGNs = conditions: ref Modgil et al., 2017, cited from earlier work
acute migraine = conditions: in vivo; cited from earlier work
GABAARs [5] = conditions: ref Parakala et al., 2019; cited from earlier work
[6] = target: synaptic (α1β2γ2) GABAARs (Mus musculus, UniProt P22723+P62812+P63137); assay: mIPSCs recorded from thalamic VB neurons in horizontal slice; format: cell-based; conditions: 1 μM, 10 min; VB neuron of P21 mouse, −70 mV
Procedure, shortened: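 GABAAR mIPSCs were recorded at −70 mV from thalamic VB neurons in horizontal slices from P21 mice. Recordings were made under control conditions and after 10 min of test compound at 1 μM. mIPSC decay was examined.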

[7] = target: extrasynaptic (α4β2δ) GABAARs (Mus musculus, UniProt P22933+P63137+Q9D6F4); assay: Tonic current; format: cell-based; conditions: 1 μM; VB neuron of P21 mouse; reversed by bicuculline 20 μM
Procedure, shortened: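 Holding current was taken from the same −70 mV VB neuron recordings in P21 mouse horizontal slices. All-points histograms of holding current were compared under control, after test compound (1 μM), and after co-application of bicuculline (20 μM).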

[8] = system: patients with moderate to severe major depressive disorder; conditions: oral treatment for 14 days; ref Gunduz-Bruce et al., 2019; cited from earlier work
rodent seizure models = conditions: ref Hogenkamp et al., 2014; cited from earlier work
GABAARs [9] = conditions: ref Harrison and Simmonds, 1984; cited from earlier work
[10] = ref Harrison and Simmonds, 1984; cited from earlier work
humans = conditions: 500 mg intravenously (iv.); ref Merryman et al., 1954; cited from earlier work
traumatic brain injury = conditions: ref Wright et al., 2014, Skolnick et al.; cited from earlier work

T1 sequence (P47869 29-451): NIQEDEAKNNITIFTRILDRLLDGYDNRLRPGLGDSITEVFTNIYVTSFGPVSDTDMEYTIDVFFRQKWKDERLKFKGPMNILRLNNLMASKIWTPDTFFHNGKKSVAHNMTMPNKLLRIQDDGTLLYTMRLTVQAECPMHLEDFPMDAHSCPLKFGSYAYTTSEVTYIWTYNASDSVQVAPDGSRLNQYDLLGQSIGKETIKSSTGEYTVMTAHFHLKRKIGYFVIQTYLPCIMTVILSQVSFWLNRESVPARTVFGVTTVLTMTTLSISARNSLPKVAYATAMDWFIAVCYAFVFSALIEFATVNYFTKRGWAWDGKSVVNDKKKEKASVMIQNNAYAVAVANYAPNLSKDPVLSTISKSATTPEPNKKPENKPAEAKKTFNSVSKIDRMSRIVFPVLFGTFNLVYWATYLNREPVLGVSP
T1 sequence (P18505 26-474): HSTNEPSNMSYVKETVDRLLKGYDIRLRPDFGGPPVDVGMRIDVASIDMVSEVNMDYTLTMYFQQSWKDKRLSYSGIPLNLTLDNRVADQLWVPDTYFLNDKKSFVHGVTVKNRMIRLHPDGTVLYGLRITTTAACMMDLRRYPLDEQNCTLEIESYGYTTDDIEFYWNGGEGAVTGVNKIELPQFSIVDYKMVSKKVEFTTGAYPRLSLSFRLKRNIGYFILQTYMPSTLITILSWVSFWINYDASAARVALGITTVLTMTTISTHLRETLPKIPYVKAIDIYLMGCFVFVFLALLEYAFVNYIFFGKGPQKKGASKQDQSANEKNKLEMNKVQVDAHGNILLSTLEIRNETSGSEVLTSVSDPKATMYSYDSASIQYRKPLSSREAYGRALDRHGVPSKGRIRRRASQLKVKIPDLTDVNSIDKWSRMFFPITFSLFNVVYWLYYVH
T1 sequence (P18507 40-475): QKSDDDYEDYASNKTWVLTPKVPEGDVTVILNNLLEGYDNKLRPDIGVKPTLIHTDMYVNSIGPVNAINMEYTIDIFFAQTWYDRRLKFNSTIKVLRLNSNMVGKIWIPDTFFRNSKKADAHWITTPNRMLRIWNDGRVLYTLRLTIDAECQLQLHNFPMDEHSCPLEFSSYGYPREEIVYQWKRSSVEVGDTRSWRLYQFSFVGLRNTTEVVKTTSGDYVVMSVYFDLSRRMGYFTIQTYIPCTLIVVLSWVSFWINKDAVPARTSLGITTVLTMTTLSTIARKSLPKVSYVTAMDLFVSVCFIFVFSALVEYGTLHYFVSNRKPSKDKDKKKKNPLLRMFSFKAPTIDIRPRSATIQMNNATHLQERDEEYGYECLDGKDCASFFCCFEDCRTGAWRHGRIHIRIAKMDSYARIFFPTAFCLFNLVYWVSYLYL
Sequence of human GABAAR α2β2γ2 (P47869 29-451): as the sequence (P47869 29-451) above
Sequence of human GABAAR α2β2γ2 (P47870 26-512): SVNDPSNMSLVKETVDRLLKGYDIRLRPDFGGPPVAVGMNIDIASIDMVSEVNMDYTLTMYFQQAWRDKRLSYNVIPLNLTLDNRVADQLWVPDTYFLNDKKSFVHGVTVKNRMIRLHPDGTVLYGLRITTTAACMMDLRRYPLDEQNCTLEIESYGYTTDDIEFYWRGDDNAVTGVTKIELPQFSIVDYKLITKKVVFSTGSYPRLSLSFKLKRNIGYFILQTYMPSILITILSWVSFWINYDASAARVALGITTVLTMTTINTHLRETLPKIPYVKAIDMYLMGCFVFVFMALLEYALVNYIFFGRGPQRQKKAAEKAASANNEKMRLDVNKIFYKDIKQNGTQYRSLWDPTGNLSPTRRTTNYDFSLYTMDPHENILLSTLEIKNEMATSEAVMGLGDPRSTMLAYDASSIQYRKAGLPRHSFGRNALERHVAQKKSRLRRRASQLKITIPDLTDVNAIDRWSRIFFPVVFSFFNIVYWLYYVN
Sequence of human GABAAR α2β2γ2 (P18507 40-475): as the sequence (P18507 40-475) above
Sequence of human GABAAR α4β3δ (P48169 36-554): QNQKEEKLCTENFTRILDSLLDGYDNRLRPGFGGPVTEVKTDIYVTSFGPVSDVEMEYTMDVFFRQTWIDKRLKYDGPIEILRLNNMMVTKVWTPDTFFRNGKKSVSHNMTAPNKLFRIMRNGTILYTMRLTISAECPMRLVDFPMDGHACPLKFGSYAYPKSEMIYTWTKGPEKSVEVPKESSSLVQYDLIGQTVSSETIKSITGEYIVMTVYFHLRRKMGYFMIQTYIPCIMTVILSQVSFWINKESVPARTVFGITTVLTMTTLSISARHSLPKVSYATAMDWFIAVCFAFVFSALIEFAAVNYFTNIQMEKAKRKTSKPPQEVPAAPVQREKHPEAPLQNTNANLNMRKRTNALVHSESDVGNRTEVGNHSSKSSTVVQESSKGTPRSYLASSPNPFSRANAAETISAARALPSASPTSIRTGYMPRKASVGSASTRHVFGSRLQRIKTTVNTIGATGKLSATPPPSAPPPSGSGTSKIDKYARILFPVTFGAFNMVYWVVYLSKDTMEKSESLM
Sequence of human GABAAR α4β3δ (P28472 26-473): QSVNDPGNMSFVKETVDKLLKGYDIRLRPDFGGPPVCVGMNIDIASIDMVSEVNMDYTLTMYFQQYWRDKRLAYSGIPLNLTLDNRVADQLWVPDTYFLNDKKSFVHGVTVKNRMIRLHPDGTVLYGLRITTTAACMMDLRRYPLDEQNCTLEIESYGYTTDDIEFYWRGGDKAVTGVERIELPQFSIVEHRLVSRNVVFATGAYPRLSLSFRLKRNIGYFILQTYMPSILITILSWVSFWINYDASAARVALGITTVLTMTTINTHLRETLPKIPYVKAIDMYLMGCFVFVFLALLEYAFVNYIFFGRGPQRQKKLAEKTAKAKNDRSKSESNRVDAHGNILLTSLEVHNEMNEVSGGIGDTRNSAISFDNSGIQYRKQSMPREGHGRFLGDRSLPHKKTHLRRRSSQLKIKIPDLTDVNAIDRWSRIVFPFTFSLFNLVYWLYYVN
Sequence of human GABAAR α4β3δ (O14764 25-452): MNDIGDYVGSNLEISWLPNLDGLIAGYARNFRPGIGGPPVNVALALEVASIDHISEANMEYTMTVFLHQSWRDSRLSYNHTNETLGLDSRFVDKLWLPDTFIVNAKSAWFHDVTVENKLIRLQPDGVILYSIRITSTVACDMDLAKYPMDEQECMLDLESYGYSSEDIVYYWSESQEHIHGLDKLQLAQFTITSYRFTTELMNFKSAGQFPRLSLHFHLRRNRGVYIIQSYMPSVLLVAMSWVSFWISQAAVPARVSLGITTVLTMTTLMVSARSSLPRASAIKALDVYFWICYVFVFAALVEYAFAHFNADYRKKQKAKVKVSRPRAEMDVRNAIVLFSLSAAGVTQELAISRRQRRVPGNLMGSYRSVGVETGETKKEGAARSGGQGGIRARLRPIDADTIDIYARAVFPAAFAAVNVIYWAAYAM
Sequence of human GABAAR α1β2γ2 (P14867 28-456): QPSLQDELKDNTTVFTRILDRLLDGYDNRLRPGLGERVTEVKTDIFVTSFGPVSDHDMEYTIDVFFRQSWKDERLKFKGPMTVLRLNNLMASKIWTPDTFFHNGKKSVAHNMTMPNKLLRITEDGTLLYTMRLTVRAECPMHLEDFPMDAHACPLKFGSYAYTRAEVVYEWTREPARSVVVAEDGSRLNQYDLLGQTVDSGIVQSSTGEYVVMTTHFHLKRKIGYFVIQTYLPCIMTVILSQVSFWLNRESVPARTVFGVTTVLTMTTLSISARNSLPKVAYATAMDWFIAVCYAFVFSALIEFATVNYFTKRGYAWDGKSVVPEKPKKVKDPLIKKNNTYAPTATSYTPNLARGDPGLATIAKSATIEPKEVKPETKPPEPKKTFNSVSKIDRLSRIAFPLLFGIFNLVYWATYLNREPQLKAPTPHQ
Sequence of human GABAAR α1β2γ2 (P47870 26-512): as the sequence (P47870 26-512) above
Sequence of human GABAAR α1β2γ2 (P18507 40-475): as the sequence (P18507 40-475) above
Sequence of human GABAAR α1β1γ2 (P14867 28-456): as the sequence (P14867 28-456) above
Sequence of human GABAAR α1β1γ2 (P18505 26-474): as the sequence (P18505 26-474) above
Sequence of human GABAAR α1β1γ2 (P18507 40-475): as the sequence (P18507 40-475) above
Sequence of synaptic (α1β2γ2) GABAARs (P62812 28-455): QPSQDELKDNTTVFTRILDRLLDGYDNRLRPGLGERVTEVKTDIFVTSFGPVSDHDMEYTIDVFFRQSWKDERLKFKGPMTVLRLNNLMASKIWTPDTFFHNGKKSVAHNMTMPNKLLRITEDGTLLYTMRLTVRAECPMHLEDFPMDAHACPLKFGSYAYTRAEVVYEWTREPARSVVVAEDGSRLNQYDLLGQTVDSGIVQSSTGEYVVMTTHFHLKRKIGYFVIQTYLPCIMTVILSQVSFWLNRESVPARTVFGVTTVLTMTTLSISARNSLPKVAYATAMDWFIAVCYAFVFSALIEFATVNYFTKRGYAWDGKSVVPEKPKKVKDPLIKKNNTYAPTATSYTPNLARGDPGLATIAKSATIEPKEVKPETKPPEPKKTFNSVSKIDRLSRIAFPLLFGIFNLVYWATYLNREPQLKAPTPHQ
Sequence of synaptic (α1β2γ2) GABAARs (P63137 25-512 limits assumed): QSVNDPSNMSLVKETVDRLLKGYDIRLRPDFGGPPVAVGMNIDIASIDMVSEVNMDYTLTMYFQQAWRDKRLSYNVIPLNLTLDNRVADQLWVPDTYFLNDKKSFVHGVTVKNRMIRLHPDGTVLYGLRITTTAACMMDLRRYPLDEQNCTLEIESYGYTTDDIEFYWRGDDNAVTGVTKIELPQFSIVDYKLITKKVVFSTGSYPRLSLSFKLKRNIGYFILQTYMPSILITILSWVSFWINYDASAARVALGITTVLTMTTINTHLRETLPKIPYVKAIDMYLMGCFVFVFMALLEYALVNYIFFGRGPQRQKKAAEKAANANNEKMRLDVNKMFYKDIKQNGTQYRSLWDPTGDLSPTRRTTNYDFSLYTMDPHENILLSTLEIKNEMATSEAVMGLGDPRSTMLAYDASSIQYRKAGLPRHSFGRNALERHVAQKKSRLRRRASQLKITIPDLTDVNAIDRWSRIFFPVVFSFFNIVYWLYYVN
Sequence of synaptic (α1β2γ2) GABAARs (P22723 39-474): as the sequence (P18507 40-475) above

## CCOC(=O)Nc1ccc(NCc2c(C)cc(C)cc2C)cc1N [AA29504]
[1]; ref Hoestgaard-Jensen et al., 2010
  ratio of brain to plasma levels: favorable ratio of brain to plasma levels

## CC(=O)[C@H]1CC[C@H]2[C@@H]3CC[C@H]4C[C@H](O)CC[C@]4(C)[C@H]3CC[C@]12C [AlloP, 5α-pregnan-3α-ol-20-one]
Human GABAAR α1β1γ2
  Max Mod ± SEM: 817 ± 62 % control
Human GABAAR α1β2γ2
  Max Mod ± SEM: 909 ± 68 % control
Human GABAAR α2β1γ2 [2]
  Max Mod ± SEM: 878 ± 211 % control
Human GABAAR α2β2γ2
  Max Mod ± SEM: 485 ± 257 % control
Human GABAAR α4β3δ
  Max Mod ± SEM: 1401 ± 88 % control
[3]
  brain concentration relative to that in plasma: 3 ×

## O=C(Nc1c(-c2cccs2)nc2ccccn12)c1ccc(Cl)cc1 [DS2]
Synaptic GABAARs
  activity on synaptic GABAARs: no activity
[1]; ref Wafford et al., 2009, Jensen et al., 2013
  CNS penetration: poor CNS penetration

## CC(=O)[C@H]1CC[C@H]2[C@@H]3CC[C@H]4C[C@](C)(O)CC[C@]4(C)[C@H]3CC[C@]12C [Ganaxolone, 3alpha-hydroxy-3beta-methyl-5alpha-pregnan-20-one]
Human GABAAR α1β1γ2
  Max Mod ± SEM: 1006 ± 241 % control
Human GABAAR α1β2γ2
  Max Mod ± SEM: 1151 ± 367 % control
Human GABAAR α2β2γ2
  Max Mod ± SEM: 646 ± 254 % control
Human GABAAR α4β3δ
  Max Mod ± SEM: 1710 ± 534 % control
Human GABAAR α2β1γ2 [4]
  Max Mod ± SEM: 700 ± 50^# % control
PPD; oral (p.o) dose of 1175 mg once per day for 28 days, ref trade press
  outcome in PPD, preliminary findings: not meeting primary endpoints
Hippocampal DGGNs; in contrast to allopregnanolone
  sustained enhancement of tonic conductance: did not produce a sustained enhancement
Hippocampal DGGNs
  acute effect on tonic current: acutely increased the tonic current
Acute migraine
  outcome in phase II trials, acute migraine: failed to demonstrate efficacy

## C=C[C@]12CCC(=O)C=C1CC[C@H]1[C@@H]3CC[C@H](C(C)=O)[C@@]3(C)CC[C@@H]12 [ORG OD 02-0]
GABAARs [5]
  direct interaction with GABAARs: no direct interaction with GABAARs

## C[C@@]1(O)CC[C@H]2[C@H](CC[C@@H]3[C@@H]2CC[C@]2(C)[C@@H](C(=O)Cn4cc(C#N)cn4)CC[C@@H]32)C1 [SAGE-217, 3alpha-Hydroxy-3beta-methyl-21-(4-cyano-1H-pyrazol-1’-yl)-19-nor-5beta-pregnan-20-one]
Human GABAAR α1β1γ2
  Max Mod ± SEM: 488 ± 33 % control
Human GABAAR α1β2γ2
  Max Mod ± SEM: 823 ± 353 % control
Human GABAAR α2β1γ2 [2]
  Max Mod ± SEM: 851 ± 93 % control
Human GABAAR α2β2γ2
  Max Mod ± SEM: 1355 ± 173 % control
Human GABAAR α4β3δ
  Max Mod ± SEM: 783 ± 122 % control
[6]
  duration of miniature inhibitory postsynaptic currents (mIPSCs): greatly prolong
[7]
  tonic current: enhance the tonic current
PPD; 30 mg p.o. once a day for 14 days, reported by Sage
  outcome of phase II study: positive results
[8]
  depressive symptoms: effective in reducing depressive symptoms
  main side effects: dizziness and somnolence/sedation

## C[C@@]1(O)CC[C@@]2(C)[C@@H](CC[C@@H]3[C@@H]2CC[C@]2(C)[C@@H](c4cc(CO)on4)CC[C@@H]32)C1 [UCI-50027, 3-[3α-hydroxy-3β-methyl-5α-androstan-17β-yl]-5-(hydroxymethyl)isoxazole]
Human GABAAR α1β1γ2
  Max Mod ± SEM: 472 ± 84 % control
Human GABAAR α1β2γ2
  Max Mod ± SEM: 587 ± 91 % control
Human GABAAR α2β1γ2 [2]
  Max Mod ± SEM: 277 ± 47 % control
Human GABAAR α2β2γ2
  Max Mod ± SEM: 595 ± 176 % control
Human GABAAR α4β3δ
  Max Mod ± SEM: 919 ± 229 % control
Rodent seizure models
  anticonvulsant/anxiolytic therapeutic index: greater anticonvulsant/anxiolytic therapeutic index than ganaxolone

## CC(=O)[C@H]1CC[C@H]2[C@@H]3CC[C@H]4C[C@@H](O)CC[C@]4(C)[C@H]3C(=O)C[C@]12C [betaxalone]
GABAARs [9]
  effect on GABAARs: no effect
[10]
  behavioural effect: behaviourally inert

## CC(=O)[C@H]1CC[C@H]2[C@@H]3CCC4=CC(=O)CC[C@]4(C)[C@H]3CC[C@]12C [progesterone]
humans
  effect in humans: anesthetic effect
Traumatic brain injury
  outcome in phase III trials, moderate to severe traumatic brain injury: failed to meet primary criteria
